Calls of active or inactive are those of the source. No cut-off for these calls is given here.
Legend:
Enterovirus A71 [1] = test: Antiviral activity against EV71 infected in RD cells after 24 hrs by luciferase assay; type: functional, organism-based; conditions: Enterovirus A
[2] = Cytotoxicity against ICR mouse T spleen cells assessed as inhibition of cell proliferation after 72 hrs by MTT assay; type: cell-based
Procedure, shortened: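 Proliferation of T and B spleen cells, each from one mouse, run as triplicate sets per assay. IC50 is the mean ± SD of three experiments.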

[3] = Cytotoxicity against ICR mouse B spleen cells assessed as inhibition of cell proliferation after 72 hrs by MTT assay; type: cell-based
[4] = Cytotoxicity against human RD cells after 24 hrs by WST-1 assay; type: cell-based
[5] = biological target: T1, Peptidyl-prolyl cis-trans isomerase A (Homo sapiens, UniProt P62937); test: Inhibition of CypA (unknown origin) assessed as peptidyl-prolyl cis-trans isomerase activity at 10 uM using N-succinyl-Ala-Ala-Pro-Phe-p-nitroanilide as substrate by spectrophotometry
Target sequence in this assay (P62937 whole entry, looked up): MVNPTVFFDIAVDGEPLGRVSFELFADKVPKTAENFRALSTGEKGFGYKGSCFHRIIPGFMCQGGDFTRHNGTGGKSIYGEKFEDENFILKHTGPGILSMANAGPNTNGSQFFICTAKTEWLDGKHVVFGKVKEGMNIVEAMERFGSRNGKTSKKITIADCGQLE

[6] = Retention time of the compound by HPLC analysis; type: physicochemical
[7] = biological target: T1, Peptidyl-prolyl cis-trans isomerase A; test: Inhibition of CypA (unknown origin) assessed as peptidyl-prolyl cis-trans isomerase activity using N-succinyl-Ala-Ala-Pro-Phe-p-nitroanilide as substrate by spectrophotometry
Target sequence in this assay (P62937 whole entry): as the sequence (P62937 whole entry, looked up) above

Enterovirus A71 [8] = test: Antiviral activity against EV71; type: functional, organism-based; conditions: Enterovirus A
Enterovirus A71 [9] = test: Potency index, Ratio of EC50 for cyclosporin A to EC50 for compound for antiviral activity against EV71; type: functional
Enterovirus A71 [10] = test: Antiviral activity against EV71 infected in RD cells assessed as decrease in viral RNA level at 5 uM after qRT-PCR analysis; type: functional; conditions: Enterovirus A, read-out: INH
Procedure, shortened: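 Cells are infected with wild-type or S243P mutant EV71 and treated at 5 μM. Viral RNA is reported as a percentage of untreated control cells, with GAPDH mRNA as internal control. Each point is the average of three replicates.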

Enterovirus A71 [11] = test: Antiviral activity against EV71 infected in RD cells at 0.31 to 5 uM after 24 hrs by luciferase assay in presence of NK-1.8K; type: functional
Enterovirus A71 [12] = test: Antiviral activity against EV71 infected in RD cells at 0.08 uM after 24 hrs by luciferase assay in presence of NK-1.8K; type: functional, organism-based
Enterovirus A71 [13] = test: Antiviral activity against EV71 infected in RD cells at 0.31 to 5 uM after 24 hrs by luciferase assay in presence of NITD008; type: functional
Enterovirus A71 [14] = test: Antiviral activity against EV71 infected in RD cells at 0.08 uM after 24 hrs by luciferase assay in presence of NITD008; type: functional, organism-based
Enterovirus A71 [15] = test: Antiviral activity against EV71 infected in RD cells assessed as decrease in viral protein1 level by western blot analysis; type: functional, organism-based
Procedure, shortened: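 EV71 VP1 protein detected by western blot in a dose series of 5, 1, 0.2 and 0.04 μM. NITD008 at 5 μM serves as positive control.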

SMILES	EC50 (Enterovirus A71 [1]) [µM]	inhibition [5] [%]	Retention_time [6] [min]	IC50 ([7]; read-out: IC50) [µM]	CC50 at 24 h [4] [µM]	also measured
O=C(NC(=O)c1c(O)cccc1O)NC1c2ccccc2-c2cc(Cl)ccc21 (centres undefined)	0.46	–	4.19	1.22	> 25	–
O=C(NC(=O)c1ccccc1F)NC1c2ccccc2-c2cccc(F)c21 (centres undefined)	0.66	–	6.02	10.4	> 25	–
C/C=C/C[C@@H](C)[C@@H](O)[C@H]1C(=O)N[C@@H](CC)C(=O)N(C)CC(=O)N(C)[C@@H](CC(C)C)C(=O)N[C@@H](C(C)C)C(=O)N(C)[C@@H](CC(C)C)C(=O)N[C@@H](C)C(=O)N[C@H](C)C(=O)N(C)[C@@H](CC(C)C)C(=O)N(C)[C@@H](CC(C)C)C(=O)N(C)[C@@H](C(C)C)C(=O)N1C [CYCLOSPORINE]	3.66	–	–	–	–	–
O=C(NCc1c(O)cccc1O)NC1c2ccccc2-c2ccccc21	> 10	9.25	5.37	10	> 25	–
O=C(NC(=O)c1cc(F)ccc1O)NC1c2ccccc2-c2ccccc21	3.78	27.7	8.91	10	> 25	–
O=C(NC(=O)c1ccc(O)cc1O)NC1c2ccccc2-c2ccccc21	> 25	21.4	5.44	10	> 25	–
CCOC(=O)/C=C/[C@H](C[C@@H]1CCNC1=O)NC(=O)[C@@H](CC(=O)[C@@H](NC(=O)c1cc(C)on1)C(C)C)Cc1ccc(F)cc1	–	–	–	–	–	EC50 (Enterovirus A71 [8]): 0.014 µM
O=C(NC(=O)c1c(O)cccc1O)NC1c2ccccc2-c2ccccc21	3.36	–	–	–	> 20	IC50 [2]: 33 µM; IC50 [3]: 51.9 µM
O=C(NC(=O)c1c(O)cccc1O)NC1c2ccccc2-c2cc(F)ccc21 (centres undefined)	0.37	–	8.07	2.76	> 25	Ratio EC50 (Enterovirus A71 [9]): 9.9; inhibition at 5 µM (Enterovirus A71 [10]): 3%; %max (Enterovirus A71 [11]): 20%; Activity (Enterovirus A71 [12]): inactive; %max (Enterovirus A71 [13]): 20%; Activity (Enterovirus A71 [14]): inactive; inhibition (Enterovirus A71 [15]): Dose-dependent effect
O=C(NC(=O)c1ccccc1F)NC1c2ccccc2C2CCCCC21 (racemic)	5.25	33.5	9.04	10	> 25	–
Cc1ccc2c(c1)-c1ccccc1C2NC(=O)NC(=O)c1c(O)cccc1O (centres undefined)	2.72	–	4.42	11.6	> 25	–
O=C(Cc1ccccc1F)NC(=O)NC1c2ccccc2-c2ccccc21	> 10	16.9	6.05	10	> 50	–

Continued, in another order:

EC50 (Enterovirus A71 [1]) [µM]	inhibition [5] [%]	Retention_time [6] [min]	IC50 ([7]; read-out: IC50) [µM]	SMILES	CC50 at 24 h [4] [µM]	also measured
1.07	–	–	–	O=C(NC(=O)c1ccccc1F)NC1c2ccccc2-c2ccccc21	> 20	IC50 [2]: > 100 µM; IC50 [3]: > 100 µM
> 10	20.3	5.68	–	O=C(NC(=O)c1c(O)cccc1O)NC1c2ccccc2-c2cc(C(F)(F)F)ccc21 (centres undefined)	> 25	–
2.11	–	6.15	10.3	O=C(NC(=O)c1ccccc1F)NC1c2ccccc2-c2cc(F)ccc21 (centres undefined)	> 10	–
5.85	–	–	–	O=C(NC(=O)c1c(F)cccc1F)NC1c2ccccc2-c2ccccc21	> 20	–
4.31	27.6	5.41	10	O=C(NC(=O)c1c(O)cccc1O)NC1c2ccccc2C2CCCCC21 (racemic)	> 25	–
3.34	–	6.6	10.8	O=C(NC(=O)c1ccccc1F)NC1c2ccccc2-c2cc(Cl)ccc21 (centres undefined)	> 25	–
> 25	–	7.88	–	O=C(NC(=O)c1cc(O)cc(O)c1)NC1c2ccccc2-c2ccccc21	> 25	IC50 [7]: Not Active
0.92	28.7	8.84	10	Cc1ccc2c(c1)-c1ccccc1C2NC(=O)NC(=O)c1ccccc1F (centres undefined)	> 10	–
1.92	39.1	5.07	10	O=C(NC(=O)c1c(O)cccc1O)NC1c2ccccc2-c2cc3ccccc3cc21 (centres undefined)	> 25	–
1.08	–	4.94	10.3	O=C(NC(=O)c1c(O)cccc1O)NC1c2ccc(F)cc2-c2ccc(F)cc21 (centres undefined)	> 25	–
1.13	–	4.7	0.94	O=C(NC(=O)c1c(O)cccc1O)NC1c2ccccc2-c2cccc(F)c21 (centres undefined)	> 25	–
> 25	17.8	5.57	10	O=C(NCc1ccccc1F)NC1c2ccccc2-c2ccccc21	> 25	–

Reference: ChEMBL document CHEMBL3739281, “Identification, synthesis and pharmacological evaluation of novel anti-EV71 agents via cyclophilin A inhibition” (Bioorg Med Chem Lett, 2015)
